Measured values reported in ChEMBL document CHEMBL3108692, “Potent Targeting of the STAT3 Protein in Brain Cancer Stem Cells: A Promising Route for Treating Glioblastoma” (ACS Med Chem Lett, 2013).
Calls of active or inactive are those of the source. The rule behind the calls is not given here.

Columns and labels:
[1] = molecular target: Mitogen-activated protein kinase 3 (Homo sapiens) (UniProt P27361); test: Inhibition of ERK1 (unknown origin) at 5 uM after 120 mins
[2] = molecular target: Epidermal growth factor receptor (Homo sapiens) (UniProt P00533); test: Inhibition of EGFR in human 147EF cells after 6 hrs by Western blotting analysis; format: cell-based
[3] = molecular target: Proto-oncogene tyrosine-protein kinase Src (Homo sapiens) (UniProt P12931); test: Inhibition of Src in human 147EF cells after 6 hrs by Western blotting analysis; format: cell-based
Sequence of Proto-oncogene tyrosine-protein kinase Src (Homo sapiens) (P12931 2-536 limits assumed): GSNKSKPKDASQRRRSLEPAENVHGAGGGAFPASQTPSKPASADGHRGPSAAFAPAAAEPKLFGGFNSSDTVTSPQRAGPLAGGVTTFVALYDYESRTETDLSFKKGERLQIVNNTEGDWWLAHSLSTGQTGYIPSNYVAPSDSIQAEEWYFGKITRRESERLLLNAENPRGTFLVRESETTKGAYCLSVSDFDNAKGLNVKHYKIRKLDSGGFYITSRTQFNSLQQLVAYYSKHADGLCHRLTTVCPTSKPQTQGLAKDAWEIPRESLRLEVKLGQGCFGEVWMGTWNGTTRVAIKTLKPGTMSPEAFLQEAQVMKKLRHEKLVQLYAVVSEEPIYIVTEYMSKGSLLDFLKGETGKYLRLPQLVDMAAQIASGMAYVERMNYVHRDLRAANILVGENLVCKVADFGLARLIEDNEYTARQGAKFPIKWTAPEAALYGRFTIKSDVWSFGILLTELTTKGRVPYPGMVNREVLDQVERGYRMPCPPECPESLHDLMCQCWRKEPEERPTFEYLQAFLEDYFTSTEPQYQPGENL

[4] = Cytotoxicity against HF2006 cells assessed as cell viability at 5 uM after 3 days by Alamar Blue assay; format: cell-based; details: human, 72 h
Method in brief: (§1)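 Normal human fetal astrocytes (healthy, non-tumor cells) were exposed to compounds at concentrations up to 5 μM, with viability as the cytotoxicity read-out.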

[5] = species: Homo sapiens; test: Inhibition of AKT in human 147EF cells after 6 hrs by Western blotting analysis; format: cell-based
[6] = Cytotoxicity against HF2003 cells assessed as cell viability at 5 uM after 3 days by Alamar Blue assay; format: cell-based; details: human, 72 h; method in brief: as §1
[7] = species: Homo sapiens; test: Inhibition of MAPK in human 147EF cells after 6 hrs by Western blotting analysis; format: cell-based
[8] = molecular target: Tyrosine-protein kinase JAK1 (Homo sapiens) (UniProt P23458); test: Inhibition of JAK1 (unknown origin) at 5 uM after 120 mins
Sequence of Tyrosine-protein kinase JAK1 (Homo sapiens) (P23458 whole entry, the tested form may be a part): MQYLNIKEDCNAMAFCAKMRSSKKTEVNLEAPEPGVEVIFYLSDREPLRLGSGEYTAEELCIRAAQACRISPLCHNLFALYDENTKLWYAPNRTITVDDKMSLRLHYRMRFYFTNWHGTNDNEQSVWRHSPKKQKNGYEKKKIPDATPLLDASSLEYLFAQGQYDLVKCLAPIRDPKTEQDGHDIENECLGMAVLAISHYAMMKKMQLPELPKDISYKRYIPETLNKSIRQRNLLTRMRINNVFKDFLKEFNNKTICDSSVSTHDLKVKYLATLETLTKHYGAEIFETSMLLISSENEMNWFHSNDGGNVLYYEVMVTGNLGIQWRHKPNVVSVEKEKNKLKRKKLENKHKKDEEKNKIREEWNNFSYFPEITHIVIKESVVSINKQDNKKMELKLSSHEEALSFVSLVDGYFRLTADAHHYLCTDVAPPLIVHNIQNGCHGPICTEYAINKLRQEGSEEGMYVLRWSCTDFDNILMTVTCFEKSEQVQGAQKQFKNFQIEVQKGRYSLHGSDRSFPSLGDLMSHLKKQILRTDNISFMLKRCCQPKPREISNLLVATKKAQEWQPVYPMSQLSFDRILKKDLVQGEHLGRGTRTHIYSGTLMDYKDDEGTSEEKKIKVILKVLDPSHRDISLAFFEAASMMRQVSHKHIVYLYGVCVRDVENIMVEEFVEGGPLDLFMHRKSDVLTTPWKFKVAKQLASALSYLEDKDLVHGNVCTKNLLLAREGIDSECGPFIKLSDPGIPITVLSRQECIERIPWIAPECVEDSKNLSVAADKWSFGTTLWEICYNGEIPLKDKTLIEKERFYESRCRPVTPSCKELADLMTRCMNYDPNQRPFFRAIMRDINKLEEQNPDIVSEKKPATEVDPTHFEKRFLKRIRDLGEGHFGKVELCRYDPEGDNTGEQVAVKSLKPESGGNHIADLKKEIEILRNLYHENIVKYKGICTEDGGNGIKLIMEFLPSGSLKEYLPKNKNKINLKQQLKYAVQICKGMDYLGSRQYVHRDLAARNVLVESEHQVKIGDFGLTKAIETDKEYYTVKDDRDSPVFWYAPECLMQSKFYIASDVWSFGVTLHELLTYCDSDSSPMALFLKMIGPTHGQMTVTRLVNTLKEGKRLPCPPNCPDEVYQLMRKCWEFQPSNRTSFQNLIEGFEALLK

[9] = molecular target: Tyrosine-protein kinase JAK2 (Homo sapiens) (UniProt O60674); test: Inhibition of JAK2 in human 147EF cells after 6 hrs by Western blotting analysis; format: cell-based
Sequence of Tyrosine-protein kinase JAK2 (Homo sapiens) (O60674 whole entry, the tested form may be a part): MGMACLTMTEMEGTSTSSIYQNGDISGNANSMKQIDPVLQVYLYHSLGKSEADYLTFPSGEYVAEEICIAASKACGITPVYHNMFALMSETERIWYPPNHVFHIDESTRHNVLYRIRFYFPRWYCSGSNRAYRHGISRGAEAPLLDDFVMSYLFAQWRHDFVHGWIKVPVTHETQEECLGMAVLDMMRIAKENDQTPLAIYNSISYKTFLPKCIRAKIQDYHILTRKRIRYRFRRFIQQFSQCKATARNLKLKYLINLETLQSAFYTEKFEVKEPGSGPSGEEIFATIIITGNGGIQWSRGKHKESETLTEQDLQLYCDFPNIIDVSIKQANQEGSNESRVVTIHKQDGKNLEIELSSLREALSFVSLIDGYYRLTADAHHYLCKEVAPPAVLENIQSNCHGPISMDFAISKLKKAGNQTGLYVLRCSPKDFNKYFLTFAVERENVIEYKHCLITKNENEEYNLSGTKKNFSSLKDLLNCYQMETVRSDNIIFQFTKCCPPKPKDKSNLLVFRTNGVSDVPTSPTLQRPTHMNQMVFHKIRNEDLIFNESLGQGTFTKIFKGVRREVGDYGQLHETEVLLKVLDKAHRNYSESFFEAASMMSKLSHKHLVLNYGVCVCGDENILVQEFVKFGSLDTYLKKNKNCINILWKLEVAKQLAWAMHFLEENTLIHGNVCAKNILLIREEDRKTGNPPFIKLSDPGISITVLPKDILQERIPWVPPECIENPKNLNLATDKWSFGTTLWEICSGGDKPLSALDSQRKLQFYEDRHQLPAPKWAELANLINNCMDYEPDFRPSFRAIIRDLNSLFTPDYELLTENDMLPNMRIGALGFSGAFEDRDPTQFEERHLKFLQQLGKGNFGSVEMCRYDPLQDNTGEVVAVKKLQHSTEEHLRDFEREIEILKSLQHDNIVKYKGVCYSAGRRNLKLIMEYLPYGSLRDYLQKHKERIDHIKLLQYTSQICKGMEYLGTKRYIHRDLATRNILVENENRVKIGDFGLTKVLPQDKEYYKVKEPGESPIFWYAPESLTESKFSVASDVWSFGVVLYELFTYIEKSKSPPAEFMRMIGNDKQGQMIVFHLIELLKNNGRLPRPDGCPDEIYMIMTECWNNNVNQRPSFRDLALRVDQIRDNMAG

[10] = molecular target: RAC-alpha serine/threonine-protein kinase (Homo sapiens) (UniProt P31749); test: Inhibition of AKT1 (unknown origin) at 5 uM after 120 mins
Sequence of RAC-alpha serine/threonine-protein kinase (Homo sapiens) (P31749 whole entry): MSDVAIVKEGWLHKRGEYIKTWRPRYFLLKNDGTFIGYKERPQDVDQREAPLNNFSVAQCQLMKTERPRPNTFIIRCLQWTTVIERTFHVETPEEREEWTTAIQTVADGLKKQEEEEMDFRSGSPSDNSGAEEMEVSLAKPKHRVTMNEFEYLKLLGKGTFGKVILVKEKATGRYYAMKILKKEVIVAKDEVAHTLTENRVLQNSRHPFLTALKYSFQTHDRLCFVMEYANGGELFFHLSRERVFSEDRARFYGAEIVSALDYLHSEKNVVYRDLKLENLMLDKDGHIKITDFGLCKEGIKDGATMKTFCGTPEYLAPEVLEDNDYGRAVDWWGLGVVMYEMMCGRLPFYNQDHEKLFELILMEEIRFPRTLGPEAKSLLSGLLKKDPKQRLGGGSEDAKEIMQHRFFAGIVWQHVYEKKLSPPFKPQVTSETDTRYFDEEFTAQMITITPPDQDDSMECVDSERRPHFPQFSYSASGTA

[11] = molecular target: Proto-oncogene tyrosine-protein kinase Src (Homo sapiens) (UniProt P12931); test: Inhibition of c-Src (unknown origin) at 5 uM after 120 mins relative to control
[12] = molecular target: Tyrosine-protein kinase JAK2 (Homo sapiens) (UniProt O60674); test: Inhibition of JAK2 (unknown origin) at 5 uM after 120 mins relative to control
[13] = molecular target: T1, Signal transducer and activator of transcription 3 (Homo sapiens, UniProt P40763); test: Competitive binding affinity to STAT3 SH2 domain (unknown origin) assessed as inhibition of interaction with FAMpYLPQTV after 15 to 30 mins by fluorescent polarization assay
T1 sequence (P40763 whole entry, the tested form may be a part): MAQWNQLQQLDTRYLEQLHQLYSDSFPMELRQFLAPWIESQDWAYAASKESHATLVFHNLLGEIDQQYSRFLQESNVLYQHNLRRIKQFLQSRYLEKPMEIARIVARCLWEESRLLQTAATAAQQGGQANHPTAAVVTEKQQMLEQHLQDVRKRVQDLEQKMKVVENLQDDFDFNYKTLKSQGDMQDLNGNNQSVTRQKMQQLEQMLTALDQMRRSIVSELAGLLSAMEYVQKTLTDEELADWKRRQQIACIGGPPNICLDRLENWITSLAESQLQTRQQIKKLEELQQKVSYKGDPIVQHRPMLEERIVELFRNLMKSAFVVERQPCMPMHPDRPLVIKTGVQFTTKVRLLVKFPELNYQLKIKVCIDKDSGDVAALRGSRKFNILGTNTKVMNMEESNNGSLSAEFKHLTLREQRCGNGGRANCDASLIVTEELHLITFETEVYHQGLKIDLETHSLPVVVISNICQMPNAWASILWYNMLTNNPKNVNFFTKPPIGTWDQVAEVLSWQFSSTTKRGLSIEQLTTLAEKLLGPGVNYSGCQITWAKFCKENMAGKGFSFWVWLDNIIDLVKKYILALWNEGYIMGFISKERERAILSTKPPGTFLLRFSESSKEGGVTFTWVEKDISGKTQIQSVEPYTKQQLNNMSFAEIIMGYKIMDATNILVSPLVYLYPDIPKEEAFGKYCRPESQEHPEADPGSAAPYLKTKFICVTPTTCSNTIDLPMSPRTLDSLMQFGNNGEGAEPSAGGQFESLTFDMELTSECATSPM

[14] = tested on: BT73; test: Antitumor activity against human BT73 cells xenografted in NOD-SCID mouse assessed as tumor growth inhibition by measuring downregulation of Ki67 protein expression at 10 mg/kg, ip administered as 4 days on/3 days off schedule measured 2 hrs post last dose; format: functional, organism-based; set-up: dose 10 mg/kg
Method in brief: (§2)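 Mice were NOD-SCID with orthotopic BT73 human glioma xenografts. Starting on day 7, they received 10 intraperitoneal doses of 10 mg/kg or vehicle on a 4 days on/3 days off schedule. Animals were killed 2 h after the last dose and brain tumors excised. Read-outs were hematoxylin/eosin staining for tumor cellularity and immunohistochemistry for pSTAT3, Ki67 (proliferation) and TUNEL (apoptosis).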

[15] = Cytotoxicity against human 30M cells assessed as cell viability after 3 days by Alamar Blue assay; details: 72 h
[16] = Cytotoxicity against human 84EF cells assessed as cell viability after 3 days by Alamar Blue assay; details: 72 h
[17] = cells; details: Homo sapiens, 72 h
[18] = species: Homo sapiens; test: Inhibition of AKT phosphorylation in human 147EF cells at 0.1 to 1 uM after 3 hrs by Western blotting analysis; format: cell-based
[19] = Cytotoxicity against human 73EF cells assessed as cell viability after 3 days by Alamar Blue assay; details: 72 h
[20] = molecular target: Tyrosine-protein kinase Fes/Fps (Homo sapiens) (UniProt P07332); test: Inhibition of FES (unknown origin) SH3 domain expressed in HEK293 cells at 500 nM preincubated for 1 hr followed by compound washout measured after 30 mins by qPCR analysis; format: cell-based
[21] = species: Homo sapiens; test: Induction of apoptosis in human 147EF cells assessed as PARP cleavage at 0.1 to 1 uM after 3 hrs by Western blotting analysis; format: functional, cell-based
[22] = molecular target: Platelet-derived growth factor receptor beta (Homo sapiens) (UniProt P09619); test: Inhibition of PDGFRB (unknown origin) at 10 uM by enzymatic assay
[23] = molecular target: T2, Signal transducer and activator of transcription 5A (Homo sapiens, UniProt P42229); test: Binding affinity to His-tagged STAT5 (unknown origin) by SPR spectroscopic analysis
T2 sequence (P42229 whole entry): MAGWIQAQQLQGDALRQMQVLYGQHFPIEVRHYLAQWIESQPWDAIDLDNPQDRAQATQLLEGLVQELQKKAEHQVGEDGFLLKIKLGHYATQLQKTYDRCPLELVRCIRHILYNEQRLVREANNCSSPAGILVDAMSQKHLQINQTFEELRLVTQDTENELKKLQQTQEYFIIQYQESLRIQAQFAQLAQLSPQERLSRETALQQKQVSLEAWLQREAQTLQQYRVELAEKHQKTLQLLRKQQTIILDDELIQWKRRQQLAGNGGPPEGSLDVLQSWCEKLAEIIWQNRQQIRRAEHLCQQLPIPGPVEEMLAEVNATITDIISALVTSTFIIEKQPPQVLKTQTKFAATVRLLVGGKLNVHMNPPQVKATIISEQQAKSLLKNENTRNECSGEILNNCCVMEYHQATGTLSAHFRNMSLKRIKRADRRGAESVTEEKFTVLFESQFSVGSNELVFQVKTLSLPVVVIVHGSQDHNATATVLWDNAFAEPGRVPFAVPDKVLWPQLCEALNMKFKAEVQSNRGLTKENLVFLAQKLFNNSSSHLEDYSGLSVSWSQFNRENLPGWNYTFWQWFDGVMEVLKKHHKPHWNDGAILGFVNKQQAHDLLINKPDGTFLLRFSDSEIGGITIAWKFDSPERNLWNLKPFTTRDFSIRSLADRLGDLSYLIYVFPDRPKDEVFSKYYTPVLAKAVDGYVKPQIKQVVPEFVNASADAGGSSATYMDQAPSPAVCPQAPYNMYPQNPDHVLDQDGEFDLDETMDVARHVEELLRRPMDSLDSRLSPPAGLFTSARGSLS
Method in brief: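 SPR binding to STAT3 and STAT5 proteins was run at several analyte concentrations: 5.000, 1.667, 0.556 and 0.185 μM.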

[24] = Cytotoxicity against human 30M cells assessed as cell viability after 8 days by Alamar Blue assay; format: functional, cell-based; details: 192 h
[25] = molecular target: Tyrosine-protein kinase Fer (Homo sapiens) (UniProt P16591); test: Inhibition of FER (unknown origin) SH3 domain expressed in HEK293 cells at 500 nM preincubated for 1 hr followed by compound washout measured after 30 mins by qPCR analysis; format: cell-based
[26] = molecular target: T1, Signal transducer and activator of transcription 3; test: Inhibition of STAT3 phosphorylation at Y705 in human 73M cells at 1 uM; format: cell-based
Method in brief: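 Human 73M glioblastoma brain tumour stem cells were exposed to the inhibitor alongside the JAK2 inhibitor reference WP1066. Activated STAT3 was then read out by Western blot for STAT3 phosphorylated at Y705.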

[27] = molecular target: Platelet-derived growth factor receptor beta (Homo sapiens) (UniProt P09619); test: Inhibition of PDGFRB (unknown origin) expressed in HEK293 cells at 500 nM preincubated for 1 hr followed by compound washout measured after 30 mins by qPCR analysis relative to control; format: cell-based
[28] = tested on: Mus musculus; test: In vivo inhibition of STAT3 phosphorylation in tumor of NOD-SCID mouse xenografted with human BT73 cells at 10 mg/kg, ip administered as 4 days on/3 days off schedule measured 2 hrs post last dose; format: functional, organism-based; set-up: dose 10 mg/kg; method in brief: as §2
[29] = molecular target: T1, Signal transducer and activator of transcription 3; test: Inhibition of STAT3 phosphorylation at Y705 in human 147EF cells at 0.1 to 1 uM after 3 hrs by Western blotting analysis; format: cell-based
[30] = tested on: BT73; test: Antitumor activity against human BT73 cells xenografted in NOD-SCID mouse assessed as induction of apoptosis in tumor at 10 mg/kg, ip administered as 4 days on/3 days off schedule measured 2 hrs post last dose by TUNEL assay; format: functional, organism-based; set-up: dose 10 mg/kg; method in brief: as §2
[31] = Cytotoxicity against human 25EF cells assessed as cell viability after 3 days by Alamar Blue assay; details: 72 h
[32] = molecular target: Tyrosine-protein kinase JAK2 (Homo sapiens) (UniProt O60674); test: Inhibition of JAK2 (unknown origin) SH2 domain expressed in HEK293 cells at 500 nM preincubated for 1 hr followed by compound washout measured after 30 mins by qPCR analysis; format: cell-based
[33] = tested on: BT73; test: Antitumor activity against human BT73 cells xenografted in NOD-SCID mouse assessed as decrease in tumor size at 10 mg/kg, ip administered as 4 days on/3 days off schedule measured 2 hrs post last dose by hematoxylin/eosin staining; format: functional, organism-based; set-up: dose 10 mg/kg; method in brief: as §2
[34] = molecular target: Tyrosine-protein kinase JAK1 (Homo sapiens) (UniProt P23458); test: Inhibition of JAK1 (unknown origin) SH2 domain expressed in HEK293 cells at 500 nM preincubated for 1 hr followed by compound washout measured after 30 mins by qPCR analysis; format: cell-based
[35] = molecular target: Tyrosine-protein kinase Fyn (Homo sapiens) (UniProt P06241); test: Inhibition of FYN (unknown origin) SH3 domain expressed in HEK293 cells at 500 nM preincubated for 1 hr followed by compound washout measured after 30 mins by qPCR analysis; format: cell-based
Sequence of Tyrosine-protein kinase Fyn (Homo sapiens) (P06241 2-537 limits assumed): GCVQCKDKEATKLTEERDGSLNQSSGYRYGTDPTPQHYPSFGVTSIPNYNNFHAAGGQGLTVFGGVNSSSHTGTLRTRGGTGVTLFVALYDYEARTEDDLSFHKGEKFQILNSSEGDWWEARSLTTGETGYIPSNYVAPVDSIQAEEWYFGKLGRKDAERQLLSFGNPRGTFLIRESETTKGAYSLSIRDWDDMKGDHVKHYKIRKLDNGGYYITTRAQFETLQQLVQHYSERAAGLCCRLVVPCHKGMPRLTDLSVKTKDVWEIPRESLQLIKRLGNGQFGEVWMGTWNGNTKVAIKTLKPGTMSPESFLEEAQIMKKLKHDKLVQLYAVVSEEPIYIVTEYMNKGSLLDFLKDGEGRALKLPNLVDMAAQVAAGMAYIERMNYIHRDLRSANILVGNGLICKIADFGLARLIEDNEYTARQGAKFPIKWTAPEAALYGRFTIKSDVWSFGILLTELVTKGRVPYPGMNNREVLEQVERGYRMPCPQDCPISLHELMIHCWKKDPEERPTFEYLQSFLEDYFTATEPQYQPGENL

[36] = Cytotoxicity against human 73M cells assessed as cell viability after 8 days by Alamar Blue assay; format: functional, cell-based; details: 192 h
[37] = Cytotoxicity against human 67EF cells assessed as cell viability after 3 days by Alamar Blue assay; details: 72 h

Sequence of Mitogen-activated protein kinase 3 (Homo sapiens) (P27361 whole entry): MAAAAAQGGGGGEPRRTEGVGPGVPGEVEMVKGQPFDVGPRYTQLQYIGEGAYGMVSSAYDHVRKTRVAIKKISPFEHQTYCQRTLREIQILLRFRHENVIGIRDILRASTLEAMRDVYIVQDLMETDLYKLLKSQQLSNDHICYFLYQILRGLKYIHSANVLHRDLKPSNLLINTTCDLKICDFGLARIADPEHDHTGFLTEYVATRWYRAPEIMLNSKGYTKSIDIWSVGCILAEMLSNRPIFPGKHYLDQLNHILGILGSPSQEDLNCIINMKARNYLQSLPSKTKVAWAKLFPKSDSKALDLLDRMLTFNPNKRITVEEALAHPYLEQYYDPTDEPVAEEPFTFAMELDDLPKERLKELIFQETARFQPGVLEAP

CN(CC(=O)N(Cc1ccc(C2CCCCC2)cc1)c1ccc(C(=O)NO)cc1)S(=O)(=O)c1c(F)c(F)c(F)c(F)c1F
inhibition [1]: inactive | inhibition [2]: inactive | inhibition [3]: inactive | Activity [4]: Non-toxic | inhibition [5]: inactive | Activity [6]: Non-toxic | inhibition [7]: inactive | inhibition [8]: inactive | inhibition [9]: inactive | inhibition [10]: inactive | inhibition [11]: 50% | inhibition [12]: 50%

CN(CC(=O)N(Cc1ccc(C2CCCCC2)cc1)c1ccc(C(=O)OCOC(=O)C(C)(C)C)cc1)S(=O)(=O)c1c(F)c(F)c(F)c(F)c1F
inhibition [13]: inactive

CN(CC(=O)N(Cc1ccc(C2CCCCC2)cc1)c1ccc(C(=O)O)cc1)S(=O)(=O)c1c(F)c(F)c(F)c(F)c1F
TGI [14]: Active | inhibition [1]: inactive | IC50 [15]: 100 nM | inhibition [2]: inactive | IC50 [16]: 102 nM | IC50 [17]: 66 nM | inhibition [3]: inactive | Activity [4]: Non-toxic | inhibition [18]: Active | inhibition [5]: inactive | IC50 [19]: 162 nM | Activity [6]: Non-toxic | inhibition [7]: inactive | inhibition [20]: inactive | Activity [21]: Active | inhibition [22]: inactive | Kd [23]: 464 nM | IC50 [24]: 430 nM | inhibition [25]: inactive | inhibition [26]: Active | inhibition [27]: 35% | inhibition [28]: Active | inhibition [8]: inactive | inhibition [9]: inactive | inhibition [10]: inactive | inhibition [29]: Active | Activity [30]: Active | IC50 [31]: 234 nM | inhibition [32]: inactive | Activity [33]: Active | inhibition [11]: 50% | inhibition [34]: inactive | inhibition [35]: inactive | IC50 [36]: 1030 nM | IC50 [37]: 106 nM | inhibition [12]: 50%

CC(=O)Oc1cc(N(Cc2ccc(C3CCCCC3)cc2)C(=O)CN(C)S(=O)(=O)c2c(F)c(F)c(F)c(F)c2F)ccc1C(=O)O
inhibition [1]: inactive | IC50 [15]: 100 nM | inhibition [2]: inactive | IC50 [16]: 332 nM | IC50 [17]: 272 nM | inhibition [3]: inactive | Activity [4]: Non-toxic | inhibition [5]: inactive | inhibition [13]: inactive | IC50 [19]: 1080 nM | Activity [6]: Non-toxic | inhibition [7]: inactive | inhibition [8]: inactive | inhibition [9]: inactive | inhibition [10]: inactive | IC50 [31]: 1140 nM | inhibition [11]: 50% | IC50 [37]: 436 nM | inhibition [12]: 50%

CN(CC(=O)N(Cc1ccc(C2CCCCC2)cc1)c1ccc(C(=O)O)c(F)c1)S(=O)(=O)c1c(F)c(F)c(F)c(F)c1F
IC50 [15]: 100 nM | IC50 [16]: 202 nM | IC50 [17]: 90 nM | Ki [13]: 10000 nM | IC50 [19]: 438 nM | IC50 [31]: 592 nM | IC50 [37]: 214 nM

CN(CC(=O)N(Cc1ccc(C2CCCCC2)cc1)c1ccc(C(=O)O)c(O)c1)S(=O)(=O)c1c(F)c(F)c(F)c(F)c1F
IC50 [15]: 2000 nM | inhibition [18]: Active | Activity [21]: Active | inhibition [29]: Active

C[C@H](NC(=O)/C(C#N)=C/c1cccc(Br)n1)c1ccccc1 [WP 1066]
IC50 [24]: 1800 nM | IC50 [36]: 2100 nM

CCOP(=O)(Cc1ccc(N(Cc2ccc(C3CCCCC3)cc2)C(=O)CN(C)S(=O)(=O)c2c(F)c(F)c(F)c(F)c2F)cc1)OCC
inhibition [13]: inactive

CN(CC(=O)N(Cc1ccc(C2CCCCC2)cc1)c1ccccc1)S(=O)(=O)c1c(F)c(F)c(F)c(F)c1F
inhibition [13]: inactive

CC(=O)OCOC(=O)c1ccc(N(Cc2ccc(C3CCCCC3)cc2)C(=O)CN(C)S(=O)(=O)c2c(F)c(F)c(F)c(F)c2F)cc1
inhibition [13]: inactive

COC(=O)c1ccc(N(Cc2ccc(C3CCCCC3)cc2)C(=O)CN(C)S(=O)(=O)c2c(F)c(F)c(F)c(F)c2F)cc1
inhibition [13]: inactive

CCOC(=O)C(=O)Nc1ccc(N(Cc2ccc(C3CCCCC3)cc2)C(=O)CN(C)S(=O)(=O)c2c(F)c(F)c(F)c(F)c2F)cc1
inhibition [13]: inactive

CCOC(=O)c1ccc(N(Cc2ccc(C3CCCCC3)cc2)C(=O)CN(C)S(=O)(=O)c2c(F)c(F)c(F)c(F)c2F)cc1
inhibition [13]: inactive
